NPY-Y2 PAM-ag – potentiates or activates human NPY-Y2 receptor; P49146; cells expressing NPY-Y2, potentiator/agonist read-out; activation, % at 3.6 µM; 220,000 compounds, 0.45% hits; AID 1359; in the data active = activation above about 27%;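 note: cells stimulated with NPY near EC25 plus isoproterenol at EC100; 0% = vehicle plus submaximal agonist and 100% = vehicle plus saturating agonist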
Target sequence (P49146 whole entry, looked up): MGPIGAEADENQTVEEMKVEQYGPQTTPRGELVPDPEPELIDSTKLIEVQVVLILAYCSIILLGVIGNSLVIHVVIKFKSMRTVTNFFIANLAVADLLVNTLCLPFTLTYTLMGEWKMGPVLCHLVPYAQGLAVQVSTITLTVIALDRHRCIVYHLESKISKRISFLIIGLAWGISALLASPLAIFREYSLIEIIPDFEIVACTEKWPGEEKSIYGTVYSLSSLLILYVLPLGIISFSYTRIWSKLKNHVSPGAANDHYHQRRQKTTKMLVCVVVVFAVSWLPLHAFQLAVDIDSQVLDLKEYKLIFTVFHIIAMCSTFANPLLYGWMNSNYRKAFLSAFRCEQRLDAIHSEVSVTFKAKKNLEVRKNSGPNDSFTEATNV
NPY-Y1 PAM-ag – potentiators or agonists of human neuropeptide Y receptor Y1 | activation, % at 3.6 µM | P25929 | NPY-Y1 expressing cells, potentiator/agonist activation | 220,000 compounds, 0.37% hits; in the data active = activation above about 33%, passing the limit was not always enough;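 note: cells stimulated with NPY at EC10 then isoproterenol at EC100; 0% = low agonist plus stimulus and 100% = saturating agonist plus stimulus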
NPY Y2 blocker – NPY-Y2 (human) receptor antagonism; P49146; NPY-Y2 expressing cells, antagonist mode; inhibition, % at 2.7 µM; 140,000 compounds, 0.99% hits; AID 793;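 note: 0% = vehicle with agonist challenge and 100% = reference antagonist with challenge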
NPY Y1 blocker – antagonists of human neuropeptide Y receptor Y1; P25929; HEK293-CNG Y1 cells, membrane potential fluorescence; NPY at EC95, then isoproterenol; inhibition, % at 3.6 µM; 200,000 compounds, 1% hits;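 active = inhibition above the campaign mean inhibition of all tested compounds plus 3 SD, cut at about 20% in these data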;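 note: 0% = DMSO wells given NPY plus isoproterenol and 100% = isoproterenol alone without NPY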
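Material: Y1- and CNG-channel-expressing HEK293 cells / Probe or stimulus: NPY 25 nM then isoproterenol 1 µM plus Ro 20-1724 25 µM / Doses: 3.6 µM single dose, DMSO 0.4% / Schedule: compound incubation 1 h at room temperature, readout 45 min post-stimulation / Signal: membrane potential fluorescence / Benchmarks: isoproterenol-only wells as full block versus NPY-plus-isoproterenol wells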
NPY1 antag conf – confirmation of human neuropeptide Y receptor Y1 antagonists. shares compounds with NPY Y1 blocker. HEK293-CNG NPY-Y1, membrane potential fluorescence, cAMP; NPY challenge against isoproterenol-raised cAMP. inhibition, % at 3.6 µM. 1,200 compounds, 21% hits. AID 1254; in the data active = inhibition above about 20%;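 note: 0% = vehicle with agonist plus stimulus and 100% = stimulus alone without agonist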
NPY2 antag ctr – counter-screen for NPY-Y1 antagonists: human NPY-Y2 antagonism. shares compounds with NPY Y1 blocker. HEK293 NPY-Y2 CNG membrane potential fluorescence; cells given NPY, then isoproterenol. inhibition, % at 3.6 µM. 1,200 compounds, 28% hits;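 note: 0% = DMSO with agonist challenge and 100% = reference antagonist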
The depositor's hits bear a star; . = no result shown. Only some compounds are listed: those with a hit (about 1.8% of all), similar ones and a draw of the others. Cut-off read from the data, not from the text of the source, unless noted: active = inhibition above about 17%; inactive = the rest.

SMILES | NPY-Y2 PAM-ag | NPY-Y1 PAM-ag | NPY Y2 blocker | NPY Y1 blocker | NPY1 antag conf | NPY2 antag ctr
Fc1ccc(-c2nnc(Cc3ccc(Cl)cc3)o2)cc1 | -7.7 | -24.2 | . | . | . | .
COc1ccc(CCN(C)C(=O)C2CCN(Cc3cccc(OC)c3OC)CC2)cc1OC | 3.2 | 6.1 | . | 4.2 | . | .
CN(C)/C=C/C(=O)c1nnn(C2CCCCC2)c1NC1CCCCC1 | 8.1 | -31.9 | 14.2 | 22.0* | -2.9 | 8.6
Cc1cc(C(=O)OCCN2C(=O)c3ccccc3C2=O)c2ccccc2n1 | -4.0 | 1.3 | 5.4 | 24.5* | 0.6 | 5.4
CCCn1c(SCc2ccc(Cl)cc2)nc2c1c(=O)[nH]c(=O)n2C | -8.4 | -33.4 | 12.4 | 23.9* | 22.5* | 39.9*
COc1ccc(-c2cc(C(=O)Nc3ccccc3O)c3ccccc3n2)cc1OC | -51.6 | -40.9 | . | 27.2* | 13.9 | 22.9*
CCN(CC(=O)NC(C)C)C(=O)Cc1ccc(C)c(C)c1 | 0.4 | 15.6 | . | 1.6 | . | .
Cc1nc(C(=O)Nc2cccc(Cl)c2Cl)nn1-c1cc(OC(C)C)c(Cl)cc1Cl | -0.5 | -137.2 | 10.0 | 20.1* | 14.0 | 25.9*
CCCn1c(SCc2nc(-c3cccs3)no2)nnc1-c1ccncc1 | -3.0 | -13.9 | 4.1 | -3.0 | . | .
COc1ccc(C(=O)Nc2ccc(-c3ccc(C)o3)cc2)cc1S(=O)(=O)N1CCOCC1 | 15.2 | 22.9 | -0.2 | 20.2* | 15.8 | 14.0
CSc1ccc(C2c3[nH]c4ccccc4c3CCN2C(=O)c2cc(C)n(C)n2)cc1 (stereo unspecified) | -25.9 | -13.1 | . | 27.1* | 14.6 | 41.1*
O=C(COc1ccc(Br)cc1CNC1CCCCC1)NCCc1ccccc1 | 1.1 | 8.5 | . | 27.0* | 17.9 | 12.6
COc1cccc(CN2CCN(C(=S)NCc3ccc(Cl)cc3)CC2)c1 | -2.8 | 10.5 | . | -5.0 | . | .
CCOc1ccc2c(c1)/C(=N/N1C(=O)c3ccccc3C1=O)C(=O)N2 | -8.8 | 3.6 | . | -0.4 | . | .
Cc1ccc(C(=O)C[n+]2cc(Br)cc(Br)c2)cc1[N+](=O)[O-] | -4.2 | -5.3 | -0.3 | 3.7 | . | .
CCCn1c(NCc2cc(OC)ccc2OC)nc2ccccc21 | -16.9 | -26.2 | 11.4 | 12.8 | . | .
Cn1c(Oc2ccccc2NCc2cccc(Br)c2)cc(=O)n(C)c1=O | -9.0 | -11.9 | 4.9 | 25.3* | 10.9 | 5.5
CCOC(=O)c1ccc(NS(C)(=O)=O)cc1 | -11.2 | -19.8 | 6.3 | 3.8 | . | .
CC1CCCN(Cc2cccc(Oc3ccccc3)c2)C1 (stereo unspecified) | -9.7 | -13.1 | 13.2 | 25.3* | 9.5 | 9.6
Nc1nc2sc3c(c2c(=O)s1)CCCC3 | 17.0 | 5.5 | 1.4 | 4.6 | . | .
COC(=O)CSc1nnc(-c2ccc(S(=O)(=O)N3CCC(C)CC3)cc2)o1 | -2.4 | -19.1 | 3.3 | 0.1 | . | .
C=CCNCC(=O)N1N=C(c2ccc3ccccc3c2)CC1c1ccc(OC)cc1 (stereo unspecified) | -35.1 | -36.8 | . | 31.6* | 32.3* | 49.7*
COc1cc(/C=N/NC(N)=S)ccc1OCC(=O)Nc1ccc(C)c(C)c1 | -8.5 | -6.3 | -2.9 | -2.3 | . | .
COC(=O)c1ccccc1NC(=O)c1cc(OC)cc(OC)c1 | -7.4 | -27.9 | 3.8 | 21.1* | 9.2 | 11.7
O=C(NCCCn1ccnc1)Nc1ccc(Cl)c(Cl)c1 | 1.2 | -17.8 | 0.6 | 2.8 | . | .
Cc1cccc2cc(CN(Cc3ccco3)C(=O)Nc3cccc(C#N)c3)c(Cl)nc12 | -32.5 | -27.2 | 9.1 | 34.1* | 18.6 | 8.6
COc1ccc(C2Nc3ccccc3C(=O)N2Cc2ccco2)cc1CN1C(=O)c2ccccc2C1=O (stereo unspecified) | -9.0 | 30.0 | 0.8 | -3.6 | . | .
CCOC(=O)C[N+](C)(C)CCOC1CC2CCC1(C)C2(C)C (stereo unspecified) | -6.7 | -28.2 | . | 24.2* | 10.1 | 6.1
COC(=O)c1c(NC(=O)C2CCCCC2C(=O)O)sc2c1CCCCC2 (stereo unspecified) | -4.9 | -0.4 | . | 89.2* | 8.1 | 5.2
Cc1ccc(C(c2nnnn2CCc2ccccc2)N2CCSCC2)cc1 (stereo unspecified) | 2.4 | 2.7 | 10.4 | 20.5* | 10.2 | 4.2

Assay outcomes: PubChem BioAssay, The Scripps Research Institute Molecular Screening Center
